Positions count from the first letter of the chain named. Active and inactive are the calls of the source. The rule behind the calls is not given here.
Legend:
[1] = biological target: T1, Aldo-keto reductase family 1 member C3 (Homo sapiens) (UniProt P42330); assay: Inhibition of recombinant AKR1C3 using 1-acenaphthenol as substrate at 10 uM by spectrophotometry
T1 sequence (whole entry): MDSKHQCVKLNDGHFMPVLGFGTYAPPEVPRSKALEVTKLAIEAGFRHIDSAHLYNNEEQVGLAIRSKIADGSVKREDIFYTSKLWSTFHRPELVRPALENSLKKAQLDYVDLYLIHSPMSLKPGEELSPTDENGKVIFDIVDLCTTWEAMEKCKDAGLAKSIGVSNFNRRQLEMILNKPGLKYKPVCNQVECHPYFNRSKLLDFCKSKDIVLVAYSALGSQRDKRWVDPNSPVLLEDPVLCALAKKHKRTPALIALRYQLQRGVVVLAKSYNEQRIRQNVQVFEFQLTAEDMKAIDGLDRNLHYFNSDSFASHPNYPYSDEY
Procedure, shortened: (§1)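 Oxidation of 1-acenaphthenol was run with 2.3 mM NAD+ in 100 mM phosphate pH 9.0 containing 0.005% Triton X-114 and 5% DMSO. Substrate/enzyme were 30 µM/0.1 µM for AKR1C1, 60 µM/0.3 µM for AKR1C2 and 100 µM/1.5 µM for AKR1C3. NADH rise was read at 340 nm from initial velocities. […] Mean of two experiments.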

[2] = biological target: T2, Aldo-keto reductase family 1 member C1 (Homo sapiens) (UniProt Q04828); assay: Inhibition of recombinant AKR1C1 using 1-acenaphthenol as substrate at 10 uM by spectrophotometry; procedure, shortened: as §1
T2 sequence (whole entry): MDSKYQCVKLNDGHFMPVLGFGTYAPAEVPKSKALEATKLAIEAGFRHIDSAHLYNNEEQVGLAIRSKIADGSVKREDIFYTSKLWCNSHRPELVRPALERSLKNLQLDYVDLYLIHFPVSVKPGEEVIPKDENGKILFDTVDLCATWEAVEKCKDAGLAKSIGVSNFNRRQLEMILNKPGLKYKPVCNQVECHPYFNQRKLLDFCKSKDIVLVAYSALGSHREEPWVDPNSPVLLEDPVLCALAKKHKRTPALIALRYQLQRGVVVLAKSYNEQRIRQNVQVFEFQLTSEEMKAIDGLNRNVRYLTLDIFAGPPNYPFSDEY

[3] = biological target: T3, Aldo-keto reductase family 1 member C2 (Homo sapiens) (UniProt P52895); assay: Inhibition of recombinant AKR1C2 using 1-acenaphthenol as substrate at 10 uM by spectrophotometry; procedure, shortened: as §1
T3 sequence (whole entry): T2 sequence (whole entry) with T38V, R47H, L54V, C87S, V151M, R170H, Q172L

[4] = biological target: T4, Aldo-keto reductase family 1 member C1 (Homo sapiens, UniProt Q04828); assay: Inhibition of recombinant AKR1C1 using 1-acenaphthenol as substrate by spectrophotometry; procedure, shortened: as §1
T4 sequence (Q04828 whole entry): T2 sequence (whole entry)

[5] = biological target: T5, Aldo-keto reductase family 1 member C2 (Homo sapiens, UniProt P52895); assay: Inhibition of recombinant AKR1C2 using 1-acenaphthenol as substrate by spectrophotometry; procedure, shortened: as §1
T5 sequence (P52895 whole entry): T2 sequence (whole entry) with T38V, R47H, L54V, C87S, V151M, R170H, Q172L

[6] = biological target: T6, Aldo-keto reductase family 1 member C3 (Homo sapiens, UniProt P42330); assay: Inhibition of recombinant AKR1C3 using 1-acenaphthenol as substrate by spectrophotometry; procedure, shortened: as §1
T6 sequence (P42330 whole entry): T1 sequence (whole entry)

[7] = biological target: T7, Aldo-keto reductase family 1 member C4 (Homo sapiens, UniProt P17516); assay: Inhibition of recombinant AKR1C4 using S-tetralol as substrate by fluorimetry
T7 sequence (P17516 whole entry): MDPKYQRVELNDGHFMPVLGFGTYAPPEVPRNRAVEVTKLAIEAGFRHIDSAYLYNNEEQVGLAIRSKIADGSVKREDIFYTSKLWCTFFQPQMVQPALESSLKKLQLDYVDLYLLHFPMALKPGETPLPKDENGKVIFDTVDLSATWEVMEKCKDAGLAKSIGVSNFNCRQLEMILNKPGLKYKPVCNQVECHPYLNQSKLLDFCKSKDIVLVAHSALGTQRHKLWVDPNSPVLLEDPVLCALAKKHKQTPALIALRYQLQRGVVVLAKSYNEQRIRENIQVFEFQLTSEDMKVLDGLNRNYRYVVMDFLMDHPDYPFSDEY
Procedure, shortened: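 Continuous NADP+-dependent oxidation of S-tetralol, read as NADPH fluorescence at 340/460 nm. Buffer was 100 mM phosphate pH 7.0 with 200 µM NADP+ and 4% DMSO. Initial velocities were fitted to give IC50. Mean of two independent experiments.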

[8] = biological target: T4, Aldo-keto reductase family 1 member C1; assay: Inhibition of recombinant AKR1C1 using S-tetralol as substrate by fluorimetry
Procedure, shortened: (§2)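 Continuous NADP+-dependent oxidation of S-tetralol, read as NADPH fluorescence at 340/460 nm. Buffer was 100 mM phosphate pH 7.0 with 200 µM NADP+ and 4% DMSO. […] Enzyme was 111, 86, 95 and 184 nM respectively. Initial velocities were fitted to give IC50. Mean of two independent experiments.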

[9] = biological target: T5, Aldo-keto reductase family 1 member C2; assay: Inhibition of recombinant AKR1C2 using S-tetralol as substrate by fluorimetry; procedure, shortened: as §2
[10] = species on record: Homo sapiens; assay: Selectivity ratio of IC50 for AKR1C1 to AKR1C3
Procedure, shortened: (§3)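 Fold selectivity for AKR1C3 was calculated from IC50 values of the secondary assay. That assay followed fluorimetric NADP+-dependent S-tetralol oxidation at pH 7.0, with substrate at each isoform's Km.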

[11] = biological target: T6, Aldo-keto reductase family 1 member C3; assay: Inhibition of recombinant AKR1C3 using S-tetralol as substrate by fluorimetry; procedure, shortened: as §2
[12] = species on record: Homo sapiens; assay: Selectivity ratio of IC50 for AKR1C2 to AKR1C3; procedure, shortened: as §3
[13] = species on record: Homo sapiens; assay: Selectivity ratio of IC50 for AKR1C4 to AKR1C3; procedure, shortened: as §3

inhibition [1]	inhibition [2]	inhibition [3]	IC50 [4]	IC50 [5]	IC50 [6]	IC50 [7]	IC50 [8]	IC50 [9]	Ratio IC50 [10]	IC50 [11]	Ratio IC50 [12]	Ratio IC50 [13]	Compound
5.6%	53.2%	33.6%	8.4 µM	15.6 µM	–	–	–	–	–	–	–	–	O=C(Nc1ccc(Br)cc1C(=O)O)c1ccc(F)c([N+](=O)[O-])c1
1.9%	inactive	31.6%	–	–	–	–	–	–	–	–	–	–	O=C(Nc1ccc(O)cc1C(=O)O)c1cccc([N+](=O)[O-])c1
87.9%	11.8%	10.4%	–	–	2.6 µM	–	35.2 µM	41.6 µM	–	840 nM	–	–	O=C(Nc1ccc([N+](=O)[O-])cc1C(=O)O)c1cccc(O)c1
42.1%	inactive	inactive	–	–	12.7 µM	–	> 100 µM	48.1 µM	> 19	5190 nM	9	> 19	O=C(Nc1ccccc1C(=O)O)c1cccc(O)c1
30.4%	65.9%	70.5%	4.9 µM	4.9 µM	–	–	–	–	–	–	–	–	CCCCOc1cccc(C(=O)Nc2ccc(Br)cc2C(=O)O)c1
inactive	8%	inactive	–	–	–	–	–	–	–	–	–	–	Nc1cccc(C(=O)Nc2ccccc2C(=O)O)c1
3.4%	inactive	23.4%	–	–	–	–	–	–	–	–	–	–	O=C(Nc1ccc(Cl)cc1C(=O)O)c1cccc([N+](=O)[O-])c1
47.2%	70.8%	58.3%	3.2 µM	6.5 µM	7.5 µM	–	–	–	–	–	–	–	CCCCOc1cc(C(=O)Nc2ccccc2C(=O)O)ccc1[N+](=O)[O-]

The next lines start with the compound.

Compound	inhibition [1]	inhibition [2]	inhibition [3]	IC50 [4]	IC50 [5]	IC50 [6]	IC50 [7]	IC50 [8]	IC50 [9]	Ratio IC50 [10]	IC50 [11]	Ratio IC50 [12]	Ratio IC50 [13]
COc1cc(NC(=O)c2cccc([N+](=O)[O-])c2)c(C(=O)O)cc1OC	3.5%	22.2%	inactive	–	–	–	–	–	–	–	–	–	–
CCOc1cccc(C(=O)Nc2ccc(Br)cc2C(=O)O)c1	19.1%	31.9%	36.8%	20.6 µM	17.1 µM	–	–	–	–	–	–	–	–
O=C(Nc1ccc(Br)cc1C(=O)O)c1cccc(O)c1	89.6%	21.6%	16.7%	–	–	1.9 µM	30.3 µM	100 µM	63 µM	286	350 nM	180	86
Nc1cccc(C(=O)Nc2ccc(O)cc2C(=O)O)c1	5.6%	9.7%	28.7%	–	–	–	–	–	–	–	–	–	–
Cc1cc(Cl)cc(C(=O)O)c1NC(=O)c1cccc([N+](=O)[O-])c1	inactive	inactive	22.5%	–	–	–	–	–	–	–	–	–	–
O=C(Nc1ccc(Cl)cc1C(=O)O)c1cccc(O)c1	77.8%	17.4%	6.7%	–	–	2.2 µM	20.1 µM	50.8 µM	50.2 µM	164	310 nM	162	65
COc1cc(NC(=O)c2cccc(O)c2)c(C(=O)O)cc1OC	70.2%	11.8%	29.4%	–	–	5.2 µM	50.9 µM	86.3 µM	30 µM	30	2900 nM	10	18
COc1cc(NC(=O)c2cccc(N)c2)c(C(=O)O)cc1OC	5.6%	18%	20.2%	–	–	–	–	–	–	–	–	–	–

From ChEMBL document CHEMBL2069201, “N-Benzoyl anthranilic acid derivatives as selective inhibitors of aldo-keto reductase AKR1C3” (Bioorg Med Chem Lett, 2012)
